This is an account of results in ChEMBL document CHEMBL4359913, “Identification and characterization of benzo[d]oxazol-2(3H)-one derivatives as the first potent and selective small-molecule inhibitors of chromodomain protein CDYL” (Eur J Med Chem, 2019).

Structures are written as SMILES.

This test concerns the target T1, Chromobox protein homolog 7 (Homo sapiens, UniProt O95931).
T1 sequence (O95931 whole entry): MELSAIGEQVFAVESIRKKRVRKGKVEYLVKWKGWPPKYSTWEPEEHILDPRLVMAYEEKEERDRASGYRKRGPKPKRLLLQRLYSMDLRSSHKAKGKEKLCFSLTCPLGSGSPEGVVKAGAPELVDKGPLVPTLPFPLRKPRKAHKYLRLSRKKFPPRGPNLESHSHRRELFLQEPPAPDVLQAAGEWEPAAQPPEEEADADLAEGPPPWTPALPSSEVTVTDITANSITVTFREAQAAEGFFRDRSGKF
The test is described as follows: Binding affinity to recombinant human N-terminal GST-tagged CBX7 (1 to 62 residues) expressed in Escherichia coli […] by SPR analysis. An outline of the steps: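 Chromodomain expressed with N-terminal GST tag in E. coli BL21 (IPTG 0.2 mM at OD600 0.6–0.8, 28 C for 6 h), GSTrap purified, tag cleaved by PreScission protease, amine-coupled to CM5 chip at pH 4.0–4.5 (5000–10000 RU). […] Mean ± SD of at least two replicates, each in duplicate.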

For the molecule `O=C(Cn1c(=O)oc2ccccc21)N1CCC(N2CCCC2)CC1`, the Kd is 16.2 µM.
